Holding throughout (assay type): functional
Experiment [1] relates to Mus musculus. As to the kind of experiment: Activity expressed as percent inhibition of anti-TNP IgM level in TNP-LPS immunized mice, at a dose of 10 mg/kg perorally. Conditions: route oral. The essentials: (§1)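 Female (C57BL/6 × DBA/2)F1 mice, 6 weeks old, immunized i.v. with TNP-LPS on day 0, then randomized (7/group). Compound given orally on days 0 and 1. Serum taken on day 4 and anti-TNP IgM measured by ELISA. Result given as % inhibition of IgM level versus control, with significance by Student's t-test.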

In experiment [2] the test system is Mus musculus. As to the kind of experiment: Antinephritic activity against Graft-Versus-Host Disease (GVHD) induced (C57BL/6DBA/2)F1 mice at a dose of 32 mg/kg administered perorally. Conditions: route oral. The essentials: (§2)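 Chronic GVHD induced in 6-week-old female (C57BL/6 × DBA/2)F1 mice by two injections of DBA/2 spleen cells (5 × 10⁷ each), given 5 days apart. Oral dosing once daily for 8 weeks, starting 3 days after the second injection. Urinary albumin measured after the last dose by single radial immunodiffusion with rabbit anti-mouse albumin antiserum. 10 mice/group; % inhibition of proteinuria; Student's t-test.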

The test system of experiment [3] is Mus musculus. As to the kind of experiment: Activity was expressed as percent inhibition of anti-TNP IgM level in TNP-LPS immunized mice, at a dose of 0.1 mg/kg perorally. Conditions: route oral. The essentials:
as §1

For experiment [4], the system named is Mus musculus. The experiment can be described thus: Activity was expressed as percent inhibition of anti-TNP IgM level in TNP-LPS immunized mice, at a dose of 1 mg/kg perorally. Conditions: route oral. The essentials:
as §1

In experiment [5] the test system is Mus musculus. The experiment can be described thus: Antinephritic activity against Graft-Versus-Host Disease (GVHD) induced (C57BL/6DBA/2) F1 mice at a dose of 32 mg/kg administered perorally. Conditions: route oral. The essentials:
as §2

Experiment [6] deals with Mus musculus. As to the kind of experiment: Inhibition of anti-DNA antibody in autoimmune diseased MRL/I mice at a dose of 1 mg/kg administered perorally. Conditions: route oral.
Experiment [7] has as its system Mus musculus. As to the kind of experiment: Inhibition of anti-DNA antibody in autoimmune diseased MRL/I mice at a dose of 3.2 mg/kg administered perorally. Conditions: route oral.
Experiment [8] deals with Mus musculus. The experiment can be described thus: Inhibition of histological score (Nephritis in the kidneys) in the autoimmune diseased MRL/l mice at a dose of 0.32 mg/kg administered perorally. Conditions: route oral.
Experiment [9] relates to Mus musculus. The experiment can be described thus: Inhibition of histological score (Nephritis in the kidneys) in the autoimmune diseased MRL/l mice at a dose of 1 mg/Kg administered perorally. Conditions: po.
Experiment [10] concerns Mus musculus. The experiment can be described thus: Inhibition of histological score (Nephritis in the kidneys) in the autoimmune diseased MRL/l mice at a dose of 3.2 mg/Kg administered perorally. Conditions: po.
Experiment [11] relates to Mus musculus. As to the kind of experiment: Activity was expressed as percent inhibition of anti-TNP IgM level in TNP-LPS immunized mice, at a dose of 0.01 mg/kg perorally. Conditions: route oral. The essentials: as §1
Experiment [12] concerns Mus musculus. As to the kind of experiment: Activity was expressed as percent inhibition of anti-TNP IgM level in TNP-LPS immunized mice, at a dose of 100 mg/kg perorally. Conditions: route oral. The essentials:
as §1

Experiment [13] concerns Mus musculus. The experiment can be described thus: Inhibition of anti-DNA antibody in autoimmune diseased MRL/I mice at a dose of 0.32 mg/Kg administered perorally. Conditions: po.

For orientation: inhibition in vivo means the change of the read-out against control, counted positive when it falls. On to `Cc1ccc2c(c1)C(=O)/C(=C(\S)N(C)c1ccccc1)C(=O)N2C`, for which the inhibition in vivo at 10 mg/kg in the experiment with Mus musculus [1] turned out to be 20%.

As to `C=CCN(C(=S)c1c(O)c2cc(Cl)ccc2n(C)c1=O)c1ccccc1`, the inhibition in vivo at 32 mg/kg with Mus musculus [2] was determined as 96%.

With `CSc1ccc2c(c1)c(O)c(C(=O)N(C)c1ccccc1)c(=O)n2C`, the inhibition in vivo at 0.1 mg/kg in the experiment with Mus musculus [3] is 18%. Moreover, in the experiment on Mus musculus [4], the inhibition in vivo at 1 mg/kg is 50%. Besides, the inhibition in vivo at 10 mg/kg in the experiment on Mus musculus [1] came out at 67%. Besides, in the experiment on Mus musculus [5], the inhibition in vivo at 32 mg/kg is 100%.

On to `CN1C(=O)/C(=C(/S)N(C)c2ccc(Br)cc2)C(=O)c2cc(Cl)ccc21`, for which, in the experiment on Mus musculus [1], the inhibition in vivo at 10 mg/kg was determined as 50%.

In the case of `CN1C(=O)/C(=C(/S)N(C)c2ccc(Cl)cc2)C(=O)c2cc(Cl)ccc21`, the inhibition in vivo at 10 mg/kg in the experiment on Mus musculus [1] was 47%.

`CN1C(=O)/C(=C(/S)N(C)c2ccc(OC(F)(F)F)cc2)C(=O)c2cc(Cl)ccc21`: in the experiment with Mus musculus [1], the inhibition in vivo at 10 mg/kg came to 39%.

As for `CSc1ccc2c(c1)c(O)c(S(=O)(=O)N(C)c1ccccc1)c(=O)n2C`, the inhibition in vivo at 32 mg/kg with Mus musculus [2] came to 53%.

For the compound `Cc1cc(Cl)cc2c1N(C)C(=O)/C(=C(/S)N(C)c1ccccc1)C2=O`, the inhibition in vivo at 10 mg/kg in the experiment with Mus musculus [1] is 17%.

Consider `CN1C(=O)/C(=C(/S)N(C)c2ccc(F)cc2)C(=O)c2cc(Cl)ccc21`, for which the inhibition in vivo at 10 mg/kg in the experiment on Mus musculus [1] was determined as 54%.

On to `CSc1ccc2c(c1)c(O)c(C(=S)N(C)c1ccccc1)c(=O)n2C`, for which the inhibition in vivo at 10 mg/kg with Mus musculus [1] was 32%. The inhibition in vivo at 32 mg/kg in the experiment on Mus musculus [2] stood at 99%.

As for `Cc1ccc(N(C)/C(S)=C2/C(=O)c3cc(Cl)ccc3N(C)C2=O)cc1`, the inhibition in vivo at 10 mg/kg in the experiment on Mus musculus [1] was determined as 23%.

For `CN1C(=O)/C(=C(/S)N(C)c2ccccc2)C(=O)c2cc(OC(F)(F)F)ccc21`, in the experiment on Mus musculus [1], the inhibition in vivo at 10 mg/kg was 19%.

For `CN1C(=O)/C(=C(/S)N(C)c2ccccc2)C(=O)c2ccc(Cl)cc21`, the inhibition in vivo at 32 mg/kg in the experiment with Mus musculus [2] is -23%.

Turning to `CSc1ccc2c(c1)c(=O)c(C(=S)N(C)c1ccccc1)c(S)n2C`, the inhibition in vivo at 32 mg/kg with Mus musculus [2] worked out at 37%.

Turning to `CN1C(=O)/C(=C(/S)N(C)c2cccc(Cl)c2)C(=O)c2cc(Cl)ccc21`, the inhibition in vivo at 10 mg/kg in the experiment with Mus musculus [1] is 63%.

Consider `Cn1c(=O)c(C(=S)N(c2ccccc2)C(C)(C)C)c(O)c2cc(Cl)ccc21`, for which the inhibition in vivo at 10 mg/kg in the experiment on Mus musculus [1] turned out to be 11%.

In the case of `COCCCN(/C(S)=C1/C(=O)c2cc(Cl)ccc2N(C)C1=O)c1ccccc1`, the inhibition in vivo at 10 mg/kg with Mus musculus [1] is 31%.

With `Cn1c(=O)c(/C(S)=N/c2ccccc2)c(O)c2cc(Cl)ccc21`, in the experiment with Mus musculus [1], the inhibition in vivo at 10 mg/kg worked out at 38%.

Take `COc1ccc(N(C)/C(S)=C2/C(=O)c3cc(Cl)ccc3N(C)C2=O)cc1`: in the experiment on Mus musculus [1], the inhibition in vivo at 10 mg/kg worked out at 45%. Moreover, in the experiment with Mus musculus [2], the inhibition in vivo at 32 mg/kg turned out to be 97%.

For `COc1ccc2c(c1)c(O)c(C(=S)N(C)c1ccccc1)c(=O)n2C`, the inhibition in vivo at 10 mg/kg with Mus musculus [1] is 31%. Also, the inhibition in vivo at 32 mg/kg in the experiment with Mus musculus [2] turned out to be 99%.

Take `CN1C(=O)/C(=C(/S)N(C)c2ccccc2)C(=O)c2cc(-n3cccc3)ccc21`: the inhibition in vivo at 10 mg/kg with Mus musculus [1] is -10%.

Take `CN1C(=O)/C(=C(/S)N(C)c2ccc(F)c(F)c2)C(=O)c2cc(Cl)ccc21`: the inhibition in vivo at 10 mg/kg with Mus musculus [1] came to 62%.

Regarding `CN1C(=O)/C(=C(/S)N(C)c2cccs2)C(=O)c2cc(Cl)ccc21`, the inhibition in vivo at 10 mg/kg with Mus musculus [1] worked out at 19%.

`CN1C(=O)/C(=C(/S)N(C)c2ccccc2)C(=O)c2ccccc21`: in the experiment with Mus musculus [2], the inhibition in vivo at 32 mg/kg was 85%.

Consider `CSc1ccc(N(C)C(=O)c2c(O)c3cc(SC)ccc3n(C)c2=O)cc1`, for which the inhibition in vivo at 32 mg/kg in the experiment with Mus musculus [2] is 87%.

With `CS/C(=N\c1ccccc1)c1c(O)c2cc(SC)ccc2n(C)c1=O`, the inhibition in vivo at 32 mg/kg in the experiment with Mus musculus [2] turned out to be 84%.

For the compound `COc1cccc(N(C)/C(S)=C2/C(=O)c3cc(Cl)ccc3N(C)C2=O)c1`, the inhibition in vivo at 10 mg/kg in the experiment with Mus musculus [1] worked out at 30%. Further, the inhibition in vivo at 32 mg/kg in the experiment with Mus musculus [2] was determined as 74%.

Take `CN1C(=O)/C(=C(/S)N(C)c2cccc(C(F)(F)F)c2)C(=O)c2cc(Cl)ccc21`: the inhibition in vivo at 10 mg/kg in the experiment on Mus musculus [1] is 29%.

Consider `CN1C(=O)/C(=C(/S)N(C)c2ccccc2)C(=O)c2cc(Br)ccc21`, for which the inhibition in vivo at 10 mg/kg with Mus musculus [1] came out at 56%. The inhibition in vivo at 32 mg/kg in the experiment with Mus musculus [2] amounted to 98%.

As to `CN1C(=O)/C(=C(/S)N(C)c2ccccc2)C(=O)c2cc(Cl)ccc21`, the inhibition in vivo at 1 mg/kg in the experiment on Mus musculus [6] came out at 73%; in the experiment with Mus musculus [9], 85%; in the experiment on Mus musculus [4], 33%. For the same compound, the inhibition in vivo at 3.2 mg/kg came out at 83% in the experiment on Mus musculus [7] and 85% in the experiment on Mus musculus [10]. For the same compound, the inhibition in vivo at 0.32 mg/kg was found to be 67% in the experiment on Mus musculus [8] and 52% in the experiment on Mus musculus [13]. The inhibition in vivo at 0.01 mg/kg in the experiment with Mus musculus [11] was -3%. Further, in the experiment with Mus musculus [3], the inhibition in vivo at 0.1 mg/kg turned out to be 22%. The inhibition in vivo at 10 mg/kg with Mus musculus [1] is 64%. For the same compound, in the experiment on Mus musculus [12], the inhibition in vivo at 100 mg/kg is 77%. Moreover, the inhibition in vivo at 32 mg/kg in the experiment with Mus musculus [2] worked out at 100%.

Regarding `CSCCN(C(=O)c1c(O)c2cc(SC)ccc2n(C)c1=O)c1ccccc1`, in the experiment with Mus musculus [2], the inhibition in vivo at 32 mg/kg came out at 65%.

`CSc1ccc2c(c1)c(=O)c(C(=O)N(C)c1ccccc1)c(S)n2C`: the inhibition in vivo at 32 mg/kg with Mus musculus [2] was found to be 96%.

Take `CN(C(=O)c1c(O)c2ccccc2n(C)c1=O)c1ccccc1` [ROQUINIMEX]: the inhibition in vivo at 1 mg/kg in the experiment on Mus musculus [4] worked out at 13%. Besides, the inhibition in vivo at 10 mg/kg in the experiment with Mus musculus [1] was determined as 41%. Besides, the inhibition in vivo at 100 mg/kg in the experiment on Mus musculus [12] turned out to be 49%.

The record behind these values is ChEMBL document CHEMBL1134902, “Quinoline-3-carbothioamides and related compounds as novel immunomodulating agents” (2002).
